core dimer inh = inhibitors of HCV core protein dimerization, primary screen, biochemical, TR-FRET, high-throughput; TR-FRET GST/Flag-core106 dimerization, 1536-well; inhibition, % at 5 µM; 300,000 tested, 0.33% active;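 active = inhibition above the mean of all tested compounds plus 3 SD, set per screening campaign, cut at about 45% in these data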
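Assay system: Tagged HCV core106 pair (GST and Flag) | Buffer or medium: KF-containing HEPES buffer, pH 7.45, DTT, CHAPS, BSA | Also added: Eu donor and XL665 acceptor anti-tag antibodies | Dosing: One concentration, 5 µM, in 0.5% DMSO | Timing: 4 h at 22.5 °C | Technique: TR-FRET 671 and 617 nm emission | Repeats: Singlicate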
rCAG binder-1 = binders of r(CAG) RNA repeats, primary screen, biochemical, fluorescence; inhibition, % at 3 µM; AID 651821, 2012; r(CAG) RNA repeat, TO-PRO-1 dye displacement fluorescence; 370,000 tested, 1.3% active;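 active = inhibition above the plate cutoff, the mean of all test compounds on that plate plus 3 SD, cut at about 35% in these data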;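 note: 0% = DMSO alone and 100% = 100 µM mitoxantrone as full dye displacement; higher means more dye released from RNA so lower well fluorescence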
NadD block = inhibitors of S. aureus NadD, primary screen, biochemical, colorimetric, uHTS | Nicotinate-nucleotide adenylyltransferase NadD (Staphylococcus aureus N315) | inhibition, % at 20 µM | AID 602399, 2012 | purified NadD enzyme, colorimetric absorbance read-out | 360,000 tested, 0.78% active; in the data active = inhibition above about 26%
ABHD5 PLIN5 PPI = ABHD5-PLIN5 interaction inhibitors, primary screen, cell lysate, split luciferase complementation, luminescence; Perilipin-5 (Homo sapiens) + 1-acylglycerol-3-phosphate O-acyltransferase ABHD5 (Homo …; Split G. princeps luciferase complementation, 4 h; inhibition, % at 4 µM; 360,000 tested, 0.78% active;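 active = inhibition above the mean inhibition across every tested compound plus 3 SD, cut at about 22% in these data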;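 note: 0% = DMSO only wells and the 100% control is not disclosed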
Target sequence (Q00G26 whole entry, looked up): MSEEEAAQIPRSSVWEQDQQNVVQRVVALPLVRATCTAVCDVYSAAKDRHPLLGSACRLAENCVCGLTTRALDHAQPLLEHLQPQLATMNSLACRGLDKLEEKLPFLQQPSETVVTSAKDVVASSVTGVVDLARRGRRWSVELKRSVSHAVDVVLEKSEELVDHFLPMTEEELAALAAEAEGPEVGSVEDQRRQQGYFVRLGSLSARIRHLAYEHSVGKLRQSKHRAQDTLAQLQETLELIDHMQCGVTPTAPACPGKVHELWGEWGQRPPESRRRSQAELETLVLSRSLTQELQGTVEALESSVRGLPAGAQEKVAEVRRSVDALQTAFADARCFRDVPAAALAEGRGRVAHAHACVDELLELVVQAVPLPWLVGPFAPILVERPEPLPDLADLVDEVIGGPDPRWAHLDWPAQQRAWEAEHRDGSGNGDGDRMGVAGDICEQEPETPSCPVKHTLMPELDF
Target sequence (Q8WTS1 whole entry, looked up): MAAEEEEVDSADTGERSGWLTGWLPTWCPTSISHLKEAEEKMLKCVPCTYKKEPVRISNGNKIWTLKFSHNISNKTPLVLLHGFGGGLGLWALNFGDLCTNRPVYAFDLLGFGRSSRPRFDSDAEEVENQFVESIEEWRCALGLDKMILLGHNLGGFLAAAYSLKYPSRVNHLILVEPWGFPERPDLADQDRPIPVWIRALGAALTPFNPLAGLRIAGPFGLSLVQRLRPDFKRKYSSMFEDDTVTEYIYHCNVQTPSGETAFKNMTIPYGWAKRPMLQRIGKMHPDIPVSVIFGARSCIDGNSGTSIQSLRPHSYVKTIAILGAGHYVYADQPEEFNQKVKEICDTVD
rCAG binder conf = small molecules binding CAG repeat RNA – biochemical, fluorescence, confirmation | inhibition, % at 3 µM | r(CAG) RNA repeat, TO-PRO-1 dye displacement fluorescence | 4,300 tested, 70% active | shares compounds with rCAG binder-1;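 active = inhibition above a per-plate cutoff, the mean inhibition of sample wells plus 3 SD, cut at about 35% in these data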;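 note: loss of TO-PRO-1 fluorescence as compound displaces dye from 1x1 AA loop RNA; 0% = DMSO only wells and 100% = 100 µM mitoxantrone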
DNA CAG counter = displacement of TO-PRO-1 from CAG DNA duplex, counter-screen for rCAG RNA repeat binder project, biochemical, fluorescence, TO-PRO-1 dye, d(CAG) DNA oligo | d(CAG) DNA oligo TO-PRO-1 dye displacement | 4,300 tested, 94% active | shares compounds with rCAG binder-1 | inhibition, % at 3 µM;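 active = inhibition above its plate's cutoff, the mean test-well inhibition plus 3 SD, cut at about 4.8% in these data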;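 note: 0% = DNA dye mix with DMSO and 100% = 100 µM mitoxantrone; hits displace the dye from DNA and so lower well fluorescence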
dCAG dye DR = inhibitors of DNA CAG/GTC TO-PRO-1 complex, dose response, counter-screen for rCAG RNA repeat binder project, biochemical, fluorescence, TO-PRO-1 dye | shares compounds with rCAG binder-1 | DNA CAG/GTC duplex TO-PRO-1 dye displacement fluorescence | IC50, µM | 250 tested, 20% active | AID 686960, 2013; in the data active = IC50 below about 10 µM
dCAG DNA bind = TO-PRO-1 dye complex inhibitors on d(CAG) DNA, dose response, counter-screen, biochemical, fluorescence, late stage; IC50, µM; 30 tested, 80% active; d(CAG) DNA duplex TO-PRO-1 dye displacement; shares compounds with rCAG binder-1
rCAG binder-2 = molecules binding r(CAG) RNA repeats, late stage dose response, late-stage follow-up, biochemical, fluorescence, dose response, powder samples; AID 720651, 2013; shares compounds with rCAG binder-1; r(CAG) RNA TO-PRO-1 dye displacement; IC50, µM; 30 tested, 100% active
Active calls of the source: *; i = inactive; / = no result given. Most compounds without a hit are left out; they make up all but 2.6% or so of the library. Unless noted, the rule behind the calls is not given here.

SMILES | core dimer inh | rCAG binder-1 | NadD block | ABHD5 PLIN5 PPI | rCAG binder conf | DNA CAG counter | others
CC1(C(=O)NS(=O)(=O)c2ccc3c(c2)CCO3)CCN1C(=O)Cc1ccc(-c2ccccc2)cc1 (configuration not stated) | / | 46.9* | 5.0 | -2.6 | 70.3* | 27.3* | dCAG dye DR=>29.9
CC(=O)c1nn(-c2cccc(Br)c2)cc1C(=O)c1ccco1 | 3.2 | 1.3 | 3.4 | 5.7 | / | /
CCc1nnc(NS(=O)(=O)c2ccc(NC(=S)NC(=O)/C=C/c3ccc([N+](=O)[O-])cc3)cc2)s1 | -1.7 | 37.5* | 7.2 | 0.8 | 23.3 | 7.7*
CCOC(=O)C1=C(O)/C(=C/c2ccc(OCC(=O)O)c(OC)c2)SC1=Nc1ccc(OCC)cc1 | -4.5 | 38.2* | -1.2 | 2.2 | 64.8* | 21.1*
COC(=O)[C@]12CCCCC=C1N(CCC1=CCCCC1)C(=O)[C@H](CC(=O)N1CCN(C(=O)c3ccco3)CC1)C2 | / | 3.1 | 9.2 | 0.0 | / | /
Nc1[nH]c2cc(C(F)(F)F)ccc2c1C(=O)NCc1ccc(F)cc1 | / | 4.5 | / | / | / | /
N=C1SC(c2ccccc2)C(=O)N1c1ncc(Cc2ccccc2)s1 (configuration not stated) | 19.6 | 44.6* | 11.6 | -11.0 | 56.6* | 19.0*
COc1ccc(OC)c(NC(=O)c2c(NC(=O)CCC(=O)O)sc3c2CCCCC3)c1 | 9.7 | 41.0* | 2.7 | -4.5 | 48.8* | 16.9*
CCc1c(-c2cccc(F)c2)ncn1CCc1ccccc1OC | / | -2.8 | / | / | / | /
COc1cc(O)c(C(C)=O)cc1OC | -9.5 | 4.4 | 0.4 | 1.8 | / | /
COc1cccc(C(=O)Nc2ccc(Oc3nnc(-c4ccccc4)c4ccccc34)cc2)c1 | / | -1.4 | / | / | / | /
CCCCNC(=O)c1onc(CSc2cccc3ccccc23)c1C(=O)O | 4.5 | 61.5* | 2.9 | 0.6 | 53.2* | 14.4* | dCAG dye DR=i
Cc1ccc(-c2cc(C(=O)NN=Cc3ccccc3OCC(=O)O)[nH]n2)cc1 | / | 24.2 | / | / | / | /
CC1CC(C)CN(C(=O)Cc2c(C(=O)O)[nH]c3ccc(Cl)cc23)C1 (configuration not stated) | -1.3 | 19.0 | 2.7 | 0.2 | / | /
CC(C)c1ccc(CC(=O)N2CCC2(C)C(=O)NS(=O)(=O)c2ccc(Cl)s2)cc1 (configuration not stated) | / | 39.8* | -6.8 | -4.9 | 40.8* | 10.9*
O=C(Nc1ccc(S(=O)(=O)Nc2nccs2)cc1)c1cc(-c2ccccn2)nc2ccccc12 | 15.1 | 66.3* | 23.3 | -8.3 | 61.0* | 25.6*
CC(=O)NCCNc1nc(NC(C)C)nc2cc(-c3ccccc3)sc12 | / | -2.2 | -0.3 | 1.6 | / | /
CCN(c1ccccc1)S(=O)(=O)c1ccc(C(=O)N(CCCN(C)C)c2nc3cc4c(cc3s2)OCO4)cc1 | 0.8 | 0.3 | 8.6 | 14.7 | / | /
O=C(Nc1nncs1)c1cc(-c2ccco2)nc2ccccc12 | / | 47.8* | 5.6 | 6.3 | 15.9 | 7.1*
Cc1ccccc1CN1CCCCC(NC(=O)c2ccccc2)C1=O (configuration not stated) | / | 2.3 | / | / | / | /
Cc1nc(NS(=O)(=O)c2ccccc2)sc1C(=O)NN | 5.4 | 83.4* | -1.0 | -1.6 | 9.2 | 4.1
CCN(CC)S(=O)(=O)c1ccc(C(=O)Nc2cc(S(=O)(=O)N3CCOCC3)ccc2O)cc1 | / | 35.5* | -1.1 | 2.8 | 31.7 | 6.9*
Cc1cccc(CN2CCN(C3CN(Cc4cn(Cc5ccccc5)nn4)S(=O)(=O)C3)CC2)c1 (configuration not stated) | / | -1.4 | -2.1 | -10.3 | / | /
COC(=O)C1(C(=O)OC)C2C(=O)C3C(C21)C3(C(=O)OC(C)(C)C)C(=O)OC(C)(C)C (configuration not stated) | / | -1.6 | -5.2 | -0.3 | / | /
CCN(CC)C(=O)CNc1nnnn1-c1ccccc1 | / | 2.4 | / | / | / | /
SMILES | core dimer inh | rCAG binder-1 | NadD block | ABHD5 PLIN5 PPI | rCAG binder conf | DNA CAG counter | others
O=C(Nc1ccc(C(=O)O)cc1)/C(=C\c1ccc2c(c1)OCO2)NC(=O)c1ccc(Br)cc1 | 7.5 | 39.0* | 2.9 | -2.6 | 26.8 | 8.0*
COC(=O)[C@H](C(C)C)N(Cc1cn(CC2CCCCC2)nn1)S(=O)(=O)c1ccc(F)cc1Br | / | 3.9 | / | / | / | /
COC(=O)c1cc(=O)nc(NN=C2c3ccccc3-c3ccccc32)s1 | / | 37.8* | 17.6 | 0.6 | 93.5* | 76.9*
Cc1csc(NC(=O)Nc2ccc(Cl)cc2)n1 | 2.0 | 37.9* | 3.7 | -3.9 | 6.6 | 9.5*
Cc1cc(Nc2cccc(Cl)c2)nc(-c2ccccc2O)n1 | 4.5 | 36.4* | -2.3 | 11.3 | 23.8 | 10.0*
COc1cc(-c2cc(C(=O)Nc3cc(S(=O)(=O)N4CCOCC4)ccc3O)c3ccccc3n2)cc(OC)c1OC | / | 72.2* | 0.7 | -7.1 | 74.4* | 34.6*
CCC1CCC(C(=O)NNC(=O)c2cc(-c3ccco3)[nH]n2)CC1 (configuration not stated) | 19.5 | 46.0* | -1.5 | 19.5 | 4.4 | 2.2
O=C1/C(=C\c2ccc(O)cc2)SC(=S)N1Cc1ccccc1 | -6.8 | 28.3 | -1.9 | 0.4 | / | /
COc1ccc(-c2c(-c3ccccc3OC)sc3ccccc23)cc1F | / | 7.6 | / | / | / | /
COc1cccc(/C=C2\SC(=S)N(C(Cc3ccccc3)C(=O)O)C2=O)c1 (configuration not stated) | 12.3 | 68.6* | 14.8 | -3.6 | 77.9* | 30.6* | dCAG dye DR=i
O=C(c1cc(Br)c(Br)s1)N1CCN(C/C=C/c2ccccc2)CC1 | -9.8 | 35.7* | -4.5 | -3.2 | 2.9 | 3.1
